Consider 40 molecules from ChEMBL document CHEMBL1154388.

One may read the IC50 as the concentration at which inhibition is half-maximal. For orientation: Ki means the dissociation constant of the complex between target and ligand, obtained from inhibition or displacement. Low readings indicate tighter binding, high ones weaker binding. As a reminder, the EC50 is the concentration that produces a half-maximal response.

For experiment [1], the target named is T1, Metabotropic glutamate receptor 5 (Rattus norvegicus, UniProt P31424). Kind of experiment: Antagonist activity at rat mGluR5 expressed in HEK293 cells by calcium mobilization assay. It is filed as functional, cell-based. The essentials: (§1)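 Rat mGluR5 in HEK293A cells and rat mGluR1 in BHK cells were loaded with a Ca²⁺-sensitive fluorescent dye and washed. Compound was added 3 s after baseline and incubated for 140 s.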
T1 sequence (P31424 whole entry): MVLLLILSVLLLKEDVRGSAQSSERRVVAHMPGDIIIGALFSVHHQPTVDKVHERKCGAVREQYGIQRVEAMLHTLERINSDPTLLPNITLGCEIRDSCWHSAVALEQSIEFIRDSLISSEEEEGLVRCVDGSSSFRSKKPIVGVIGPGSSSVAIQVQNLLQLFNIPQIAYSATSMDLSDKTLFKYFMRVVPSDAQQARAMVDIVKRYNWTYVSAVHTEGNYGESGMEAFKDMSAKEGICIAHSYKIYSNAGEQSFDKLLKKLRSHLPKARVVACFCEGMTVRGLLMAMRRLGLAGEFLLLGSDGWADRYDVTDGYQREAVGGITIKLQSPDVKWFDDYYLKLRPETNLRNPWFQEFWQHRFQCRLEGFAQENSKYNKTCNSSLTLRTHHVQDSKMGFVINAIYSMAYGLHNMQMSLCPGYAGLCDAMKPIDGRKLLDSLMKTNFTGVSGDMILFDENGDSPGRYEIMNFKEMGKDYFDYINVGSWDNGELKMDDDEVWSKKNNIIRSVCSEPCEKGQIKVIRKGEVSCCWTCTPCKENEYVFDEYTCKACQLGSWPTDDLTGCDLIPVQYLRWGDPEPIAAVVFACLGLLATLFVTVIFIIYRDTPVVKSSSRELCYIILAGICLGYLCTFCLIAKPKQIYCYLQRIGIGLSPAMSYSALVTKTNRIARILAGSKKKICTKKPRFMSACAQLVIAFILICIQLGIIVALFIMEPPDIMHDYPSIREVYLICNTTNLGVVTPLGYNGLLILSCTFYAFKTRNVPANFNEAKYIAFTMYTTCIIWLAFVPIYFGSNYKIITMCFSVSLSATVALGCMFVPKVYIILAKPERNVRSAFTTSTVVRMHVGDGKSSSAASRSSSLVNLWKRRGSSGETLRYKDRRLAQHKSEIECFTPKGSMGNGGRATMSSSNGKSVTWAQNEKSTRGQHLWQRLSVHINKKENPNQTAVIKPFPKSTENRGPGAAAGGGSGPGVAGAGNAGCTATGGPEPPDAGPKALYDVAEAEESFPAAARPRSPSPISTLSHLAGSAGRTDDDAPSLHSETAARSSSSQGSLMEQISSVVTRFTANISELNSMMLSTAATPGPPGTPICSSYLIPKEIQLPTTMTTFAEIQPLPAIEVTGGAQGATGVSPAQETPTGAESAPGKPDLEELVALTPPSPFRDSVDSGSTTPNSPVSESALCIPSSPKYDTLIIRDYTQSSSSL
(Calcium assays in cells follow changes in intracellular calcium, usually with a dye or a luminescent sensor.)

Experiment [2] has as its target Metabotropic glutamate receptor 5 (Rattus norvegicus) (UniProt P31424). Kind of experiment: Positive allosteric modulator activity at rat mGluR5 receptor expressed in HEK293 cells assessed as potentiation of glutamate-induced response at 30 uM relative to glutamate. It is filed as cell-based. The essentials:
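In mGluR5-expressing HEK293A cells in the calcium mobilization assay, response amplitude with test compound present is expressed as a percentage of the maximal response to glutamate. Values are the average of n≥3.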

Experiment [3] concerns the target T1, Metabotropic glutamate receptor 5. Kind of experiment: Displacement of [3H]3methoxy-5-(pyridin-2-ylethynyl)pyridine from rat mGluR5. On the technique in general: Displacement assays read how much labelled ligand stays bound in the presence of the test substance.
Experiment [4] concerns the target Metabotropic glutamate receptor 1 (Rattus norvegicus, UniProt P23385). As to the kind of experiment: Antagonist activity at rat mGluR1 expressed in BHK cells by calcium mobilization assay. The class given is functional, cell-based. The essentials: as §1
The target of experiment [5] is T1, Metabotropic glutamate receptor 5. As to the kind of experiment: (§2) Positive allosteric modulator activity at rat mGluR5 receptor expressed in HEK293 cells assessed as potentiation of glutamate-induced response. The class given is cell-based.
Experiment [6] concerns the target Metabotropic glutamate receptor 5 (Rattus norvegicus) (UniProt P31424). The experiment is described as §2. It is filed as cell-based.

Molecules are shown by their SMILES.

Metabotropic glutamate receptor 5 (Rattus norvegicus), sequence (P31424 21-1203 limits assumed): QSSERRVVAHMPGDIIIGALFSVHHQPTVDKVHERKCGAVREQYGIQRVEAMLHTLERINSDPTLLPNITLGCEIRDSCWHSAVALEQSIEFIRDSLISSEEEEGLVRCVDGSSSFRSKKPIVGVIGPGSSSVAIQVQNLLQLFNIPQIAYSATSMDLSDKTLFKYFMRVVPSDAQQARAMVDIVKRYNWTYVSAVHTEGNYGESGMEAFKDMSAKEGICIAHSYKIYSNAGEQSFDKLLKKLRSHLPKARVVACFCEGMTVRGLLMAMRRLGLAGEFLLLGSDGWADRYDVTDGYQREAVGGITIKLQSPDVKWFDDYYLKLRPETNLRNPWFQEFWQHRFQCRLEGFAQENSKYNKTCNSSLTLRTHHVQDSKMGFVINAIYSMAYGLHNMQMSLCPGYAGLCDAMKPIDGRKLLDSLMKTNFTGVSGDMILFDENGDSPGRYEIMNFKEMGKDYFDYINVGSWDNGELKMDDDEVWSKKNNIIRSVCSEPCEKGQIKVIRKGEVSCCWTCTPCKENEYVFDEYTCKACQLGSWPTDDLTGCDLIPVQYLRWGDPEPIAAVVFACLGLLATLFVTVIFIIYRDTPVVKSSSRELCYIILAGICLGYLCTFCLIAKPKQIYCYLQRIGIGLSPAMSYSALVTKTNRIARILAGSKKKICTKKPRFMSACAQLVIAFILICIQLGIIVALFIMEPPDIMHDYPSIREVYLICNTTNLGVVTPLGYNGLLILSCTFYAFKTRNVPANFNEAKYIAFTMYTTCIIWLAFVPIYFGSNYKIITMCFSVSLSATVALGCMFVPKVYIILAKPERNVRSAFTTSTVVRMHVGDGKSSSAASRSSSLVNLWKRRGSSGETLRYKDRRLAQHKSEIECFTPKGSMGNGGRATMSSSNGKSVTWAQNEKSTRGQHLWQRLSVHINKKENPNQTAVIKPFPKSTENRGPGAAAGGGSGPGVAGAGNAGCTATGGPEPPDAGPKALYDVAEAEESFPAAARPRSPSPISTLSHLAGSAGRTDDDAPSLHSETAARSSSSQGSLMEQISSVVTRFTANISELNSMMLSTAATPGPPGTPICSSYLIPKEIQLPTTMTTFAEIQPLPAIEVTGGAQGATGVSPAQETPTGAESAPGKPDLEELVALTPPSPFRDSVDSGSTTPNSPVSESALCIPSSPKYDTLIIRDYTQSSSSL
Metabotropic glutamate receptor 1, sequence (P23385 whole entry): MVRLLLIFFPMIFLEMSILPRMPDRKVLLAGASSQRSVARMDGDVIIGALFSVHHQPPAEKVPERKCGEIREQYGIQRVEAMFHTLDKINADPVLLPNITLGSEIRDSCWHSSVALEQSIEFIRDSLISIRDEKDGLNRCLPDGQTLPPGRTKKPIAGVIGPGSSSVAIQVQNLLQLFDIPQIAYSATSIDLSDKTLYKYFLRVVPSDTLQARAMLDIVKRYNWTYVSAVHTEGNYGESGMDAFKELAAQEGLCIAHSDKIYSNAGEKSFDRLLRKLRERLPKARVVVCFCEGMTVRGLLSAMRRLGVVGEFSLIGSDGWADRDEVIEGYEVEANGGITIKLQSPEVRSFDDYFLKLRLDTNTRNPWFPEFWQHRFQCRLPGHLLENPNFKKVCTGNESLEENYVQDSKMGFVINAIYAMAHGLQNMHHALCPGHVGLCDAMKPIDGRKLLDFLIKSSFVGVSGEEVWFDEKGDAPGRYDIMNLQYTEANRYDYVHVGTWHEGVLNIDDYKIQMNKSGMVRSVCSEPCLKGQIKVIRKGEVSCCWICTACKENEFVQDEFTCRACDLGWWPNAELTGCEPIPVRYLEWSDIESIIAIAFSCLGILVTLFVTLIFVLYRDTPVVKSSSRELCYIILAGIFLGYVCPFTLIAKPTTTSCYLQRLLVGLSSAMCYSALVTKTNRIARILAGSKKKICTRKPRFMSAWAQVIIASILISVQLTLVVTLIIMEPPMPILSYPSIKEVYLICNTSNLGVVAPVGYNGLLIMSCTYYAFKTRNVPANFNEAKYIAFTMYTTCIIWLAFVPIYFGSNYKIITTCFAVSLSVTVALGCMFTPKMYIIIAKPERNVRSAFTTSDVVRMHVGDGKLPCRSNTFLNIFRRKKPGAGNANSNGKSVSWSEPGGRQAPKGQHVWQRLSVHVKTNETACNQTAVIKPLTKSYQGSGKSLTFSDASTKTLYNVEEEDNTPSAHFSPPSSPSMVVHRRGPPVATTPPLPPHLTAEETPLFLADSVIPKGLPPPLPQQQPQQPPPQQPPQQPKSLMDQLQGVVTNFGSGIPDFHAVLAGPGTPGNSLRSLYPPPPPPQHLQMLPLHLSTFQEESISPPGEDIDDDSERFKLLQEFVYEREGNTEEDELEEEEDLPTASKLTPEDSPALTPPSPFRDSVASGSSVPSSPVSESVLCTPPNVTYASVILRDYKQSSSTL

On to `N#Cc1ccc2ncnc(Nc3cccc(Cl)c3)c2c1`, for which, in experiment [1], the concentration for half-maximal inhibition (IC50) is > 10000 nM. Besides, the Activity in experiment [2] is 35%.
With `FC(F)(F)c1cccc(Nc2ncnc3ccc(Br)cc23)c1`, the half-maximal inhibitory concentration (IC50) in experiment [1] stood at 1720 nM. The Activity in experiment [2] is 3.2%.
As to `Fc1ccc2ncnc(Nc3ccc(F)c(Cl)c3)c2c1`, the IC50 in experiment [1] is > 10000 nM.
As for `Fc1cc(Cl)cc(Nc2ncnc3ccc(F)cc23)c1`, the IC50 in experiment [1] was > 10000 nM. Moreover, the Activity in experiment [2] was 56%.
Turning to `Fc1ccc2ncnc(Nc3cccc(Br)c3)c2c1`, the IC50 in experiment [1] was 96 nM; in experiment [4], 713 nM. This molecule came in with a Ki in experiment [3] of 736 nM. Moreover, the Activity in experiment [2] stood at 0.6%.
On the same counts, the results for `Clc1cccc(Nc2ncnc3ccc(Br)cc23)c1` are 256 nM, 398 nM, 116 nM and 1.5%.
For the molecule `Brc1ccc2ncnc(Nc3ccccc3)c2c1`, the IC50 in experiment [1] is > 10000 nM. The Activity in experiment [2] is 42%.
For `COc1ccc2ncnc(Nc3cccc(Cl)c3)c2c1`, in that order: 1510 nM and 13%.
On the same counts, the results for `Brc1cccc(Nc2ncnc3ccc(Br)cc23)c1` are 174 nM and 2.5%.
As to `Clc1ccc2ncnc(NCc3ccccc3)c2c1`, the IC50 in experiment [1] was > 30000 nM.
As to `Fc1ccc2ncnc(Nc3cccc(Cl)c3F)c2c1`, the half-maximal inhibitory concentration (IC50) in experiment [1] worked out at 3720 nM. In addition, the Activity in experiment [2] was 5.2%.
Turning to `Brc1cccc(Nc2nccc3ccc(Br)cc23)c1`, in experiment [1], the concentration for half-maximal inhibition (IC50) came to 4330 nM. Further, the Activity in experiment [2] came to 5.4%.
On the same counts, the results for `Clc1ccc2ncnc(Oc3cccc(Br)c3)c2c1` are 6570 nM and 14%.
For the molecule `Clc1ccc2ncnc(NCCc3ccccc3Cl)c2c1`, the IC50 in experiment [1] was > 30000 nM.
In the case of `Cc1cccc(Nc2ncnc3ccc(Br)cc23)c1`, the IC50 in experiment [1] was determined as 246 nM. Moreover, in experiment [2], the Activity is 1.2%.
In the case of `CN(c1cccc(Br)c1)c1ncnc2ccc(Br)cc12`, the IC50 in experiment [1] was > 30000 nM.
Still for that read-out and setting: the same measure for `CN(c1cccc(Br)c1)c1ncnc2ccc(Cl)cc12`: > 30000 nM.
On to `Clc1ccc2ncnc(NCc3ccccc3Cl)c2c1`, for which the IC50 in experiment [1] was > 30000 nM.
Regarding `Fc1ccc2ncnc(Nc3ccccc3)c2c1`, the IC50 in experiment [1] was > 10000 nM. For the same molecule, the Activity in experiment [2] worked out at 58%.
On the same counts, the results for `O=[N+]([O-])c1ccc2ncnc(Nc3cccc(Cl)c3)c2c1` are 274 nM and 2.4%.
Turning to `Clc1cccc(CCNc2ncnc3ccc(Cl)cc23)c1`, the IC50 in experiment [1] is > 30000 nM.
Regarding `Clc1cccc(Nc2ncnc3ccc(Cl)cc23)c1`, the IC50 in experiment [1] came to 130 nM. Besides, the Activity in experiment [2] turned out to be 2.8%.
On the same counts, the results for `Fc1ccc2ncnc(Nc3cccc(C(F)(F)F)c3)c2c1` are > 10000 nM and 32%.
For `N#Cc1cccc(Nc2ncnc3ccc(F)cc23)c1`, in that order: 1370 nM and 3.5%.
As for `COc1cccc(Nc2ncnc3ccc(F)cc23)c1`, in experiment [1], the 50% inhibitory concentration (IC50) is > 10000 nM. For the same molecule, the Activity in experiment [2] stood at 50%.
As to `Clc1ccc2nccc(Nc3cccc(Br)c3)c2c1`, the IC50 in experiment [1] is > 30000 nM.
On to `Fc1cccc(Nc2ncnc3ccc(Br)cc23)c1`, for which the IC50 in experiment [1] was 1970 nM. Also, the Activity in experiment [2] turned out to be 8.8%.
`Clc1ccc2ncnc(Sc3cccc(Br)c3)c2c1`: in experiment [1], the concentration for half-maximal inhibition (IC50) was > 30000 nM.
Regarding `CCc1cccc(Nc2ncnc3ccc(F)cc23)c1`, in experiment [5], the concentration giving a half-maximal response (EC50) is > 10000 nM. Moreover, the Activity in experiment [6] is 52%.
For `Clc1ccc(CNc2ncnc3ccc(Cl)cc23)cc1`, in experiment [1], the IC50 was > 30000 nM.
`Brc1cccc(Sc2ncnc3ccc(Br)cc23)c1`: in experiment [1], the IC50 is > 30000 nM.
Turning to `Fc1ccc2ncnc(Nc3cccc(Cl)c3)c2c1`, in experiment [1], the 50% inhibitory concentration (IC50) amounted to 311 nM. Moreover, the Activity in experiment [2] was determined as 0.9%.
In the case of `COc1cccc(Nc2ncnc3ccc(Br)cc23)c1`, in experiment [1], the concentration for half-maximal inhibition (IC50) was > 10000 nM. The Activity in experiment [2] was 34%.
For the molecule `Clc1ccc2ncnc(Nc3cccc(Br)c3)c2c1`, the concentration for half-maximal inhibition (IC50) in experiment [1] is 124 nM; in experiment [4] it was 955 nM. For the same molecule, the affinity in experiment [3] corresponds to a Ki of 249 nM. The Activity in experiment [2] came out at 1.2%.
For `Clc1ccc(CCNc2ncnc3ccc(Cl)cc23)cc1`, the 50% inhibitory concentration (IC50) in experiment [1] was > 30000 nM.
For `Cc1cccc(Nc2ncnc3ccc(F)cc23)c1`, the half-maximal inhibitory concentration (IC50) in experiment [1] came to 1350 nM. In experiment [2], the Activity was determined as 3.5%.
As for `Clc1cccc(CNc2ncnc3ccc(Cl)cc23)c1`, in experiment [1], the IC50 is > 30000 nM.
For `Clc1ccc2ncnc(Nc3ccccc3)c2c1`, the IC50 in experiment [1] is > 10000 nM. Further, the Activity in experiment [2] is 31%.
On the same counts, the results for `Clc1ccc2ncnc(NCCc3ccccc3)c2c1` are > 10000 nM and 59%.
On the same counts, the results for `Brc1cccc(Oc2ncnc3ccc(Br)cc23)c1` are > 10000 nM and 49%.
